Results from ChEMBL document CHEMBL4715812, “Zampanolide Binding to Tubulin Indicates Cross-Talk of Taxane Site with Colchicine and Nucleotide Sites” (J Nat Prod, 2018).
The source made the active and inactive calls. The calls are words filed in the database; no cut-off is given here.

Legend:
Homo sapiens [1] = organism: Homo sapiens; experiment: (§1) Covalent modification of GAB-buffer assembled microtubule (unknown origin) assessed as effect on nucleotide binding affinity at E-site by measuring ratio of GTP concentration to tubulin concentration incubated for 30 mins in presence or absence of 1 mM GTP and measured after 20 mins by HPLC analysis (reference value: 1)
Outline: (§2)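 Calf-brain tubulin equilibrated in PEDTA (10 mM NaPi, 1 mM EDTA, pH 7.0), with 10% molar excess ligand or DMSO, then supplemented with 3.4 M glycerol, 1 mM EGTA, MgCl2 to 6 mM, and no nucleotide or 1 mM GTP. Assembled 30 min at 37 °C, spun 20 min at 37 °C, pellets washed in warm GAB without GTP. Tubulin measured, nucleotides extracted and quantified by HPLC.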

Homo sapiens [2] = organism: Homo sapiens; experiment: as §1, with “of GDP” for “of GTP”, “to microtubule” for “to tubulin”; outline: as §2
Homo sapiens [3] = organism: Homo sapiens; experiment: Binding affinity to stabilized microtubule (unknown origin) at 25 degreeC incubated for 30 mins followed by GTP addition and measured after 30 mins by HPLC analysis; conditions: time 1.0 hrs
Outline: (§3)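 Stabilized cross-linked microtubules (0.6 μM) preincubated 30 min, 25 °C with 10% excess zampanolide or DMSO in GAB (3.4 M glycerol, 10 mM NaPi, 1 mM EDTA, 6 mM MgCl2, 0.1 mM GTP, pH 6.7); peloruside 0.1–10 μM added, further 30 min at 25 °C; spun 20 min at 50 000 rpm; supernatant/pellet ligand by reverse-phase HPLC at 205/230 nm; Kb fitted, three independent measurements.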

Bos taurus [4] = organism: Bos taurus; experiment: (§4) Covalent modification of compound-ligated activated form of calf brain dimeric tubulin assessed as effect on nucleotide binding affinity at E-site by measuring ratio of GDP nucleotide concentration to tubulin concentration incubated for 1.5 hrs in presence or absence of 10 uM GTP followed by passage through sephadex G25 column by HPLC analysis (reference value: 0.06 +/- 0.03)
Outline: (§5)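 40 μM calf-brain tubulin in PEDTA buffer (10 mM NaPi, 1 mM EDTA, pH 7.0) incubated 1.5 h at 25 °C with 10% excess ligand or DMSO. Unbound nucleotide removed on Sephadex G-25 in PEDTA plus 10 μM GTP and […] at 4 °C. Aliquot diluted 20-fold in 10 mM NaPi, 1% SDS, pH 7.0; tubulin and nucleotide quantified, nucleotides by HPLC after extraction.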

Bos taurus [5] = organism: Bos taurus; experiment: as §4, with “GTP” for “GDP nucleotide”, “1.94” for “0.06”; outline: as §5
Homo sapiens [6] = organism: Homo sapiens; experiment: Induction of oligomerization of compound modified microtubule (unknown origin) assessed as peloruside binding constant at 25 degreeC incubated for 30 mins followed by GTP addition and measured after 30 mins by HPLC analysis; conditions: time 1.0 hrs; outline: as §3
Bos taurus [7] = organism: Bos taurus; experiment: Induction of oligomerization of compound-ligated activated form of calf brain tubulin at 55 uM incubated for 30 mins in presence of 0.1 mM GDP and 0.039 mM Mg2+ by analytical ultracentrifugation
Outline: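 Sedimentation velocity of 50 μM tubulin with 55 μM zampanolide or DMSO in PEDTA, 0.1 mM GDP, 1 mM total Mg2+ (0.039 mM free); 25 °C for 30 min, 40 000 rpm; c(S) fitted, corrected to water/20 °C.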

Bos taurus [8] = organism: Bos taurus; experiment: Induction of oligomerization of compound-ligated activated form of calf brain tubulin assessed as formation of microtubule by measuring sedimentation coefficient at 55 uM incubated for 30 mins in presence of GDP and 3.31 mM Mg2+ by electron micrography analysis
Outline: (§6)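 Calf-brain tubulin 50 μM in PEDTA with 55 μM zampanolide or DMSO, 1 mM GDP, 7 mM total (3.31 mM free) Mg2+, plus DTT; incubated 25 °C, 30 min, sedimentation velocity at 40 000 rpm; c(S) by least-squares boundary modelling corrected to water/20 °C; assembled polymer checked by uranyl acetate negative-stain EM.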

Bos taurus [9] = organism: Bos taurus; experiment: Induction of oligomerization of compound-ligated activated form of calf brain tubulin assessed as tubulin-tubulin interaction causing aggregation formation at 55 uM incubated for 30 mins in presence of GTP and 1.5 mM Mg2+ by analytical ultracentrifugation
Outline: (§7)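 Tubulin 50 μM in PEDTA with 55 μM zampanolide or DMSO and 0.1 mM GTP; Mg2+ 1.5 mM total (0.14 mM free) or 3 mM total (0.77 mM free), free Mg2+ corrected for phosphate, nucleotide, EDTA binding; 25 °C, 30 min, then 40 000 rpm ultracentrifugation; c(S) distributions; negative-stain EM of samples.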

Bos taurus [10] = organism: Bos taurus; experiment: Induction of oligomerization of compound-ligated activated form of calf brain tubulin at 55 uM incubated for 30 mins in presence of 0.1 mM GTP and 0.028 mM Mg2+ by analytical ultracentrifugation
Outline: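 Sedimentation velocity of 50 μM tubulin with 55 μM zampanolide or DMSO in PEDTA, 0.1 mM GTP, 1 mM total Mg2+ (0.028 mM free); 25 °C for 30 min, 40 000 rpm; c(S) fitted, corrected to water/20 °C.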

Bos taurus [11] = organism: Bos taurus; experiment: Induction of oligomerization of compound-ligated activated form of calf brain tubulin assessed as formation of microtubule at 55 uM incubated for 30 mins in presence of GTP and 3 mM Mg2+ by electron micrography analysis; outline: as §7
Bos taurus [12] = organism: Bos taurus; experiment: Induction of oligomerization of compound-ligated activated form of calf brain tubulin assessed as oligomer formation by measuring sedimentation coefficient at 55 uM incubated for 30 mins in presence of GTP/GDP and 0.14 mM Mg2+ by analytical ultracentrifugation
Bos taurus [13] = organism: Bos taurus; experiment: Induction of oligomerization of compound-ligated activated form of calf brain tubulin assessed as formation of tetramers by measuring sedimentation coefficient at 55 uM incubated for 30 mins in presence of GDP and 3.31 mM Mg2+ by analytical ultracentrifugation; outline: as §6
Bos taurus [14] = organism: Bos taurus; experiment: Induction of oligomerization of compound-ligated activated form of calf brain tubulin assessed as formation of dimers by measuring sedimentation coefficient at 55 uM incubated for 30 mins in presence of GDP and 3.31 mM Mg2+ by […]; outline: as §6
Bos taurus [15] = organism: Bos taurus; experiment: Induction of oligomerization of compound-ligated activated form of calf brain tubulin assessed as formation of double rings by measuring sedimentation coefficient at 55 uM incubated for 30 mins in presence of GDP and 3.31 mM Mg2+ by analytical ultracentrifugation; outline: as §6
Bos taurus [16] = organism: Bos taurus; experiment: Binding affinity to zampanolide-modified calf brain tubulin assessed as compound-protein complex stoichiometry ratio of 1:1 in absence of Mg2+ by spectrofluorometry assay
Bos taurus [17] = organism: Bos taurus; experiment: Binding affinity to zampanolide-modified calf brain tubulin
Bos taurus [18] = organism: Bos taurus; experiment: Binding affinity to calf brain tubulin assessed as compound-protein complex stoichiometry ratio of 1:1 in absence of Mg2+ by spectrofluorometry analysis
Bos taurus [19] = organism: Bos taurus; experiment: Induction of oligomerization calf brain tubulin assessed as formation of microtubule at 100 uM incubated for 30 mins in presence of GTP and 3 mM Mg2+ by electron micrography analysis

SMILES: CC(=O)O[C@@]12CO[C@@H]1C[C@H](O)[C@@]1(C)C(=O)[C@H](O)C3=C(C)[C@@H](OC(=O)[C@H](O)[C@@H](NC(=O)OC(C)(C)C)c4ccccc4)C[C@@](O)([C@@H](OC(=O)c4ccccc4)[C@H]21)C3(C)C
- Ratio (Homo sapiens [1]): 1.02
- Ratio (Homo sapiens [2]): 1.03

SMILES: CC[C@H](/C=C(/C)[C@@H]1C[C@@H](OC)C[C@H](O)C(C)(C)[C@@]2(O)O[C@@H](C[C@@H](OC)[C@H](O)C(=O)O1)C[C@@H](OC)[C@H]2O)CO
- Kb (Homo sapiens [3]): 4 10^6/M

SMILES: CC1=C[C@H]2[C@@H](O)[C@H](C)[C@@H](O)[C@@H]2[C@H]2[C@@H]3C4=C5O[C@@](C)(CC[C@H](OC4=O)[C@@H]5C)[C@@H]3C[C@@H]12
- Ratio (Homo sapiens [1]): 1.03
- Ratio (Bos taurus [4]): 0.02
- Ratio (Bos taurus [5]): 1.83
- Ratio (Homo sapiens [2]): 0.97

SMILES: C=C1C[C@@H]2C/C=C/C(=O)C/C(C)=C\C=C\C(=O)O[C@H]([C@H](O)NC(=O)/C=C\C=C\C)C/C(C)=C/[C@H](C1)O2
- Kb (Homo sapiens [6]): 3.1 10^6/M
- Activity (Bos taurus [7]): inactive
- S20,w (Bos taurus [8]): > 50 Svedberg
- Activity (Bos taurus [9]): inactive
- Activity (Bos taurus [10]): inactive
- Ratio (Homo sapiens [1]): 0.92
- Ratio (Bos taurus [4]): 0.04
- S20,w (Bos taurus [11]): > 50 Svedberg
- Ratio (Bos taurus [5]): 0.91
- S20,w (Bos taurus [12]): 9 Svedberg
- S20,w (Bos taurus [13]): 8 Svedberg
- S20,w (Bos taurus [14]): 6 Svedberg
- S20,w (Bos taurus [15]): 36 Svedberg
- Ratio (Homo sapiens [2]): 0.84

SMILES: COc1ccc(-c2ccc(OC)c(=O)cc2)c(OC)c1OC
- Activity (Bos taurus [16]): Active
- Kb (Bos taurus [17]): 4.5 10^6/M
- Activity (Bos taurus [18]): Active

SMILES: C=C1C[C@H]2C/C=C/C(=O)C/C(C)=C\C=C\C(=O)O[C@@H](C=O)C/C(C)=C/[C@@H](C1)O2
- Ratio (Homo sapiens [1]): 0.95
- Ratio (Bos taurus [4]): 0.03
- Ratio (Bos taurus [5]): 1.33
- Ratio (Homo sapiens [2]): 0.84

SMILES: C/C(=C\c1csc(C)n1)[C@@H]1C[C@@H]2O[C@]2(C)CCC[C@H](C)[C@H](O)[C@@H](C)C(=O)C(C)(C)[C@@H](O)CC(=O)O1
- Activity (Bos taurus [19]): Active
